# Measured values reported in ChEMBL document CHEMBL4673335, “Store-Operated Calcium Entry as a Therapeutic Target in Acute Pancreatitis: Discovery and Development of Drug-Like SOCE Inhibitors” (J Med Chem, 2020).
# The source made the active and inactive calls. The rule behind the calls is not given here.
# Experiments:
# [1] = Thermodynamic aqueous solubility; assay type: physicochemical; details: read-out: Therm_solubility
# Method in brief: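 About 3 mg compound in 3 mL deionized water, vortexed, sonicated 5 min, then shaken overnight at 25 °C. Filtered through a 0.22 μm membrane, DMSO added, diluted about 1:10 in water. Quantified by LC–UV against DMSO standard solutions.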
# [2] = Metabolic stability in mouse liver microsomes assessed as compound remaining after 1 hr; assay type: ADME, Microsome; details: read-out: Stabilty
# Method in brief: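 Pooled male CD-1 mouse liver microsomes (20 mg/mL protein stock), NADPH-activated. Substrate at 5 μM. Residual parent measured after 1 h incubation.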
# [3] = target: T1, ORAI1/STIM1 (Homo sapiens) (UniProt Q96D31+Q13586); assay: Inhibition of STIM1/Orai1 (unknown origin) expressed in HEK293 cells assessed as reduction in tBHQ-induced calcium response at 10 uM relative to control; assay type: cell-based
# Method in brief: (§1)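 HEK cells, calcium imaging by fluorescence microscopy. Ca2+ added after 600 s and intracellular levels recorded. Traces averaged over 200 cells, then scored as AUC, peak amplitude and slope of the Ca2+ rise versus untreated control. Compound working solutions diluted from a 50 mM DMSO stock to 0.1% DMSO in physiologic buffer.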
# HEK293 [4] = assay: Cytotoxicity in HEK293 cells assessed as cell viability at 10 uM after 24 hrs by MTT assay; assay type: cell-based; details: human, hek293, 24 h
# Method in brief: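 MTT viability assay. HEK cells seeded at 20,000 per well, treated 24 h after plating for a further 24 h. MTT at 0.25 mg/mL final for 60 min at 37 °C. Crystals dissolved in isopropyl alcohol/HCl (1 M), absorbance read at 570 nm. Compounds diluted to 0.1% DMSO in culture medium.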
# ORAI1/STIM1 = ORAI1/STIM1 (Homo sapiens, UniProt Q13586+Q96D31); assay: Inhibition of STIM1/Orai1 (unknown origin) expressed in HEK293 cells assessed as reduction in tBHQ-induced calcium response; assay type: cell-based
# [5] = target: T1, ORAI1/STIM1 (Homo sapiens); assay: Inhibition of STIM1/Orai1 (unknown origin) expressed in HEK293 cells assessed as reduction in tBHQ-induced calcium response by measuring decrease in calcium entry AUC at 10 uM relative to control; assay type: cell-based; method in brief: as §1
# [6] = target: T1, ORAI1/STIM1 (Homo sapiens); assay: Inhibition of STIM1/Orai1 (unknown origin) expressed in HEK293 cells assessed as reduction in tBHQ-induced calcium response by measuring decrease in peak amplitude of calcium entry at 10 uM relative to control; assay type: cell-based; method in brief: as §1
# [7] = target: T1, ORAI1/STIM1 (Homo sapiens); assay: Inhibition of STIM1/Orai1 (unknown origin) expressed in HEK293 cells assessed as reduction in tBHQ-induced calcium response by measuring decrease in slope of calcium entry at 10 uM relative to control; assay type: cell-based; method in brief: as §1
# [8] = Inhibition of CRAC (unknown origin); design: species or system Homo sapiens
# HEK293 [9] = assay: Cytotoxicity in HEK293 cells assessed as cell viability at 50 uM after 72 hrs by MTT assay; assay type: cell-based; details: human, hek293, 72 h
# Method in brief: (§2)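 MTT viability in HEK cells after 72 h treatment at 50 μM, with or without 100 μM uridine. MTT at 0.25 mg/mL final for 60 min at 37 °C, solubilized in isopropyl alcohol/HCl (1 M), absorbance read at 570 nm. Mean ± SEM, Student t-test against control.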
# HEK293 [10] = assay: Cytotoxicity in HEK293 cells assessed as cell viability at 50 uM after 72 hrs in presence of excess uridine by MTT assay; assay type: cell-based; details: human, hek293, 72 h; method in brief: as §2
# [11] = Drug metabolism in mouse liver microsomes assessed as amide hydrolysis; assay type: ADME, Microsome
# Method in brief: (§3)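 Pooled male CD-1 mouse liver microsomes, phase I and glucuronidation (phase II) incubations. Substrate at 50 μM. Metabolites characterized by HRMS. For metabolic activation studies, 3 mM GSH added as trapping agent.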
# [12] = Drug metabolism in mouse liver microsomes assessed as O-demethylation; assay type: ADME, Microsome; method in brief: as §3
# Mus musculus [13] = assay: Anti pancreatitis activity in C57BL/6 mouse model of cerulein-induced acute pancreatitis assessed as amelioration of histological scores at 10 mg/kg, ip administered 30 and 150 mins after the first cerulein injection measured 5 hrs after first cerulein injection by H and E staining based assay; assay type: functional, organism-based
# Method in brief: (§4)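 Acute pancreatitis induced in mice by i.p. cerulein injections. Test agent given i.p. at 10 mg/kg, 30 and 150 min after the first cerulein injection. Pancreas collected 5 h after the first cerulein injection, H&E stained and scored histologically for inflammation and edema.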
# Mus musculus [14] = assay: Anti pancreatitis activity in C57BL/6 mouse model of cerulein-induced acute pancreatitis assessed as reduction of inflammation and edema at 10 mg/kg, ip administered 30 and 150 mins after the first cerulein injection measured 5 hrs after first cerulein injection by H and E staining based assay; assay type: functional, organism-based; method in brief: as §4
# [15] = Half life in C57BL/6 mouse ip dosed as single administration measured up to 24 hrs; details: in vivo
# [16] = Thermodynamic aqueous solubility at 6 mg/mL in saline containing 10% DMSO + 20% PEG400; details: buffer
# [17] = Drug metabolism in mouse liver microsomes assessed as O-demethylation by high-resolution mass spectrometry; assay type: ADME, Microsome; method in brief: as §3
# [18] = Drug metabolism in mouse liver microsomes assessed as oxidation by high-resolution mass spectrometry; assay type: ADME, Microsome; method in brief: as §3
# [19] = Drug metabolism in mouse liver microsomes assessed as hydroxylation by high-resolution mass spectrometry; assay type: ADME, Microsome; method in brief: as §3
# [20] = Drug metabolism in mouse liver microsomes assessed as acyl glucuronide metabolite formation in presence of UDPGA by high-resolution mass spectrometry; assay type: ADME, Microsome; method in brief: as §3
# [21] = Half life in C57BL/6 mouse at 7 mg/kg, iv dosed as single administration measured up to 24 hrs; assay type: ADME, organism-based; details: in vivo
# [22] = Clearance in C57BL/6 mouse at 7 mg/kg, iv dosed as single administration measured up to 24 hrs; assay type: ADME, organism-based; details: in vivo
# [23] = Volume of distribution in C57BL/6 mouse at 7 mg/kg, iv dosed as single administration measured up to 24 hrs; assay type: ADME, organism-based; details: in vivo
# [24] = Cmax in C57BL/6 mouse at 7 mg/kg, iv dosed as single administration measured up to 24 hrs; assay type: ADME, organism-based; design: route intravenous, dose 7 mg/kg, time <=24; details: in vivo
# HEK293 [25] = assay: Cytotoxicity in HEK293 cells assessed as cell viability up to 60 uM after 72 hrs in presence of excess uridine by MTT assay; assay type: cell-based; details: human, hek293, 72 h
# [26] = target: T1, ORAI1/STIM1 (Homo sapiens); assay: Activation of STIM1/Orai1 (unknown origin) expressed in HEK293 cells assessed as increase in tBHQ-induced calcium response by measuring increase in peak amplitude of calcium entry at 10 uM relative to control; assay type: cell-based; details: filed as opener, dose 3.0 µM, in the assay text read “at 3 uM” for “at 10 uM”; method in brief: as §1
# [27] = target: T1, ORAI1/STIM1 (Homo sapiens); assay: Activation of STIM1/Orai1 (unknown origin) expressed in HEK293 cells assessed as increase in tBHQ-induced calcium response by measuring increase in AUC of calcium entry at 10 uM relative to control; assay type: cell-based; details: filed as opener, dose 3.0 µM, in the assay text read “at 3 uM” for “at 10 uM”; method in brief: as §1
# [28] = dose 3.0 µM, in the assay text read “at 3 uM” for “at 10 uM”
# Sequence of ORAI1/STIM1 (Q96D31 whole entry): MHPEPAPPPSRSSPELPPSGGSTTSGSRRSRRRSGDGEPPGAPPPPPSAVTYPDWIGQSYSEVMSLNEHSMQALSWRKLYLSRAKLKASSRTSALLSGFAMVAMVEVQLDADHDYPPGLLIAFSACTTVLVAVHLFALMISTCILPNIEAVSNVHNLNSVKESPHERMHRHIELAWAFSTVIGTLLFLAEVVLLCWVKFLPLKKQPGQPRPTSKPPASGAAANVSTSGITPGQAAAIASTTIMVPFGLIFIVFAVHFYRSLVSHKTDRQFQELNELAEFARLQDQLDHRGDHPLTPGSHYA
# Sequence of ORAI1/STIM1 (Q13586 whole entry): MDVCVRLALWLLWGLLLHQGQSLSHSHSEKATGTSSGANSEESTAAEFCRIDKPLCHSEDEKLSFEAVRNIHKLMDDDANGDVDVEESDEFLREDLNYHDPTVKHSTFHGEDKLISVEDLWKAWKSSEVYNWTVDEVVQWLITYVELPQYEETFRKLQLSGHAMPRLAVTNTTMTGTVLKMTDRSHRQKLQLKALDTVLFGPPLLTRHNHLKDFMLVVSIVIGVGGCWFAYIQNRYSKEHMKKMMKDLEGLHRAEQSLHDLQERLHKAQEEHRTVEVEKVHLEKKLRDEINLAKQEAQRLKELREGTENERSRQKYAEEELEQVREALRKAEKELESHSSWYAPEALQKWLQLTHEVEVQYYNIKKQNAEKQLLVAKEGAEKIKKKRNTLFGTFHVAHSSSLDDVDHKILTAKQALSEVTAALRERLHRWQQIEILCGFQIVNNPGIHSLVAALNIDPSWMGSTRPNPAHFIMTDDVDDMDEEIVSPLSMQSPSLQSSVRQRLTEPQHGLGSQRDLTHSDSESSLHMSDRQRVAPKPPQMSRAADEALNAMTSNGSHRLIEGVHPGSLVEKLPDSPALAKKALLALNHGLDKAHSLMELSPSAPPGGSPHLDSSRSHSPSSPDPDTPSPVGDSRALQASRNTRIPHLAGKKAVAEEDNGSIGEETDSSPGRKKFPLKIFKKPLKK
# T1 sequence (Q13586 23-685 partner limits assumed): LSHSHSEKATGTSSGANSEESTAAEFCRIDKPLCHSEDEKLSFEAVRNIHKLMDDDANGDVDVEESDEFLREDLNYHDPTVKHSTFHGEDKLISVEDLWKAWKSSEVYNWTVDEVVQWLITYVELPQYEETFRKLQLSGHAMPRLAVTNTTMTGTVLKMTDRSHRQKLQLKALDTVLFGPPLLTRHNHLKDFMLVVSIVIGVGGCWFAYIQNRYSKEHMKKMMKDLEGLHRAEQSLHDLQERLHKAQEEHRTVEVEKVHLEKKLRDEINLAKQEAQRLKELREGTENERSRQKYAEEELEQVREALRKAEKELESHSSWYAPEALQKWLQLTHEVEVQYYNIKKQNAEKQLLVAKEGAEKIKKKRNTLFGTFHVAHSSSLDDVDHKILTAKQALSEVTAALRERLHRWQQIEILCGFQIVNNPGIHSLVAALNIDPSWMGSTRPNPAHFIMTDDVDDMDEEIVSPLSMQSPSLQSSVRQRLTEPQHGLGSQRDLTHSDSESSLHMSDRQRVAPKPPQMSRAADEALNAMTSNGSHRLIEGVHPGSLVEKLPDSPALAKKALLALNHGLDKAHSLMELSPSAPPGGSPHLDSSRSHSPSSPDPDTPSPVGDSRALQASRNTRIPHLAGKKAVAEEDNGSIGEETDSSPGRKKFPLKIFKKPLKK
# T1 sequence (Q96D31 whole entry): as the sequence (Q96D31 whole entry) above
solubility thermodynamic [1] [µg/mL],remaining at 1 h [2] [%],IC50 (ORAI1/STIM1) [nM],inhibition [5],inhibition [6],inhibition [7],Compound,Activity (HEK293 [4]) [%],also measured
668,94,,,,,O=C([O-])c1cccc(-c2cn(-c3ccc(-c4ccc5c(c4)OCCO5)cc3)nn2)c1.[Na+],,
,,1620,Active,Active,Active,O=C(O)c1cccc(-c2cn(-c3ccc(-c4cccc5c4OCCO5)cc3)nn2)c1,90.5,"inhibition [3, 28]: 70.9%"
,,,Active,Active,Active,COc1cccc(-c2ccc(-n3cc(-c4cccc(C(=O)O)c4)nn3)cc2)c1 [listing 1 of 2 here],,"inhibition [3, 28]: 85.1%"
856,91,,,,,COc1cccc(-c2ccc(-n3cc(-c4cccc(C(=O)[O-])c4)nn3)cc2)c1.[Na+],,
,,,Active,Active,Active,COc1cc(OC)cc(-c2ccc(-n3cc(-c4cccc(C(=O)O)c4)nn3)cc2)c1 [listing 1 of 2 here],,"inhibition [3, 28]: 73.8%"
0.28,15,228,Active,Active,Active,COc1ccc(OC)c(-c2ccc(NC(=O)c3ccncc3F)cc2)c1,75.8,IC50 [8]: 1400 nM; inhibition ([3]; dose 10.0 µM): 90.8%; Activity (HEK293 [9]): Toxic; Activity (HEK293 [10]): Non-Toxic; Drug metabolism [11]: Metabolite_Detected; Drug metabolism [12]: Metabolite_Detected
,,,Active,Active,Active,COc1cccc(-c2ccc(-n3cc(-c4cccc(C(=O)O)c4)nn3)cc2)c1OC [listing 1 of 2 here],,"inhibition [3, 28]: 96.5%; Activity (Mus musculus [13]): Active; Activity (Mus musculus [14]): Active"
,,781,Active,Active,Active,COc1cccc(-c2ccc(-c3cn(-c4cccc(C(=O)O)c4)nn3)cc2)c1OC,,inhibition ([3]; dose 10.0 µM): 93.3%
,,,Active,Active,Active,COc1ccc(F)c(-c2ccc(-n3cc(-c4cccc(C(=O)O)c4)nn3)cc2)c1 [listing 1 of 2 here],,inhibition ([3]; dose 10.0 µM): 74.7%
,,361,,,,COc1ccc(F)c(-c2ccc(-n3cc(-c4cccc(C(=O)O)c4)nn3)cc2)c1 [listing 2 of 2 here],91.1,Activity (HEK293 [9]): Non-Toxic; Activity (HEK293 [10]): Non-Toxic
,,,,,,CCCC(C)OC(=O)c1cnn(-c2ccc(-n3cc(-c4cccc(C(=O)O)c4)nn3)cc2)c1C(F)(F)F (stereo not given),,half-life [15]: 1.3 h
,,866,Active,Active,Active,COc1ccc(F)c(-c2ccc(-c3cn(-c4cccc(C(=O)O)c4)nn3)cc2)c1,92.3,inhibition ([3]; dose 10.0 µM): 88.9%
,,807,,,,COc1cccc(-c2ccc(-n3cc(-c4cccc(C(=O)O)c4)nn3)cc2)c1 [listing 2 of 2 here],,Activity (HEK293 [9]): Non-Toxic; Activity (HEK293 [10]): Non-Toxic
18.7,92,,,,,COc1cc(OC)cc(-c2ccc(-n3cc(-c4cccc(C(=O)[O-])c4)nn3)cc2)c1.[Na+],,
,,802,,,,COc1cc(OC)cc(-c2ccc(-n3cc(-c4cccc(C(=O)O)c4)nn3)cc2)c1 [listing 2 of 2 here],94.3,Activity (HEK293 [9]): Non-Toxic; Activity (HEK293 [10]): Non-Toxic
1530,75,,,,,COc1cccc(-c2ccc(-n3cc(-c4cccc(C(=O)[O-])c4)nn3)cc2)c1OC.[Na+],,Therm_solubility [16]: Soluble
,,851,,,,COc1cccc(-c2ccc(-n3cc(-c4cccc(C(=O)O)c4)nn3)cc2)c1OC [listing 2 of 2 here],85.6,Activity (HEK293 [9]): Non-Toxic; Activity (HEK293 [10]): Non-Toxic; Drug metabolism [17]: Metabolite_Detected; Drug metabolism [18]: Metabolite_Detected; Drug metabolism [19]: Metabolite_Detected; Drug metabolism [20]: Metabolite_Detected; t1/2 [21]: 3.2 h; CL [22]: 8.3 mL/min/kg; Vd [23]: 2.3 L/kg; Cmax [24]: 16800 ng/mL; Activity (HEK293 [25]): Non-Toxic
,,,Active,Active,Active,O=C(O)c1cccc(-c2cn(-c3ccc(-c4ccc5c(c4)OCCO5)cc3)nn2)c1,,inhibition ([3]; dose 10.0 µM): 77.5%
1170,93,,,,,COc1ccc(F)c(-c2ccc(-n3cc(-c4cccc(C(=O)[O-])c4)nn3)cc2)c1.[Na+],,
,,,,,,COc1cccc(OC)c1-c1ccc(-c2cn(-c3cccc(C(=O)O)c3)nn2)cc1,,Activity [26]: Active; Activity [27]: Active
